Reference: ChEMBL document CHEMBL1269007, “Synthesis and biological evaluation of Apogossypolone derivatives as pan-active inhibitors of antiapoptotic B-cell lymphoma/leukemia-2 (Bcl-2) family proteins” (J Med Chem, 2010)
Values joined by “and” are separate entries in the source; they are usually repeats but may differ in a detail not shown here. Equal entries are not always repeated. Active and inactive are the calls of the source. No cut-off for these calls is given here.

Assays:
Bcl-2-like protein 1 [1] = target: T1, Bcl-2-like protein 1 (Homo sapiens, UniProt Q07817); assay: Binding affinity Bcl-xL by isothermal titration calorimetry assay
Bcl-2-like protein 1 [2] = target: T1, Bcl-2-like protein 1; assay: Displacement of F-BakBH3 from Bcl-xL after 30 mins by fluorescence polarization assay
Outline: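 GST-Bcl-XL ΔTM (100 nM) preincubated with varying compound concentrations in PBS pH 7.4 for 10 min at room temperature. FITC-labelled Bak BH3 peptide (2.5 μL of 100 nM stock) then added. Polarization read at 480/535 nm after 30 min at room temperature. Wild-type and mutant Bak BH3 peptides served as plate controls. IC50 from sigmoidal dose-response fit; mean of three independent experiments ± SE.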

Mus musculus [3] = assay: Toxicity in human PPC1 cells xenografted nude mouse assessed as mortality at 25 mg/kg, ip administered weekly 3 times; assay type: organism-based, PPC-1; set-up: dose 25 mg/kg, route intraperitoneal; conditions: in vivo
Outline: (§1)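 PPC-1 flank xenografts (5×10^6 cells s.c.) in female 6-week-old nude mice, size-matched at 200 mm³, 6 per group. Compound given i.p. three times in the first week in ethanol:Cremophor EL:saline 10:10:80 (500 μL); controls got saline. Survival and body weight monitored during week 1.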

Mus musculus [4] = assay: Reduction of spleen weight in human Bcl2 expressing B6 transgenic BALB/c mouse at 30 umol/kg, ip administered as single dose after 24 hrs; assay type: functional; set-up: scale not given: the % may be the effect or the level left
[5] = Metabolic stability of the compound in rat microsomes after 40 mins; assay type: ADME, Microsome; conditions: read-out: Stability
[6] = target: Induced myeloid leukemia cell differentiation protein Mcl-1 (Homo sapiens, UniProt Q07820); assay: Displacement of FITC-Bim BH3 peptide from Mcl-1 after 10 mins by fluorescence polarization assay
Mus musculus [7] = assay: Toxicity in human Bcl2 expressing B6 transgenic BALB/c mouse assessed as mortality at 60 umol/kg, ip administered as single dose after 24 hrs; assay type: organism-based; conditions: in vivo
Outline: (§2)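 Age- and sex-matched B6 Bcl2 transgenic mice (human BCL-2/IgH minigene on Balb/c background, no aggressive lymphoma yet) given a single i.p. injection of compound in 500 μL ethanol:Cremophor EL:saline 10:10:80. Controls received vehicle. Animals sacrificed at 24 h with Avertin; spleen removed and weighed.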

Bcl-2-related protein A1 = target: T2, Bcl-2-related protein A1 (Homo sapiens, UniProt Q16548); assay: Displacement of F-BakBH3 from Bfl-1 after 30 mins by fluorescence polarization assay
T2 sequence (Q16548 whole entry): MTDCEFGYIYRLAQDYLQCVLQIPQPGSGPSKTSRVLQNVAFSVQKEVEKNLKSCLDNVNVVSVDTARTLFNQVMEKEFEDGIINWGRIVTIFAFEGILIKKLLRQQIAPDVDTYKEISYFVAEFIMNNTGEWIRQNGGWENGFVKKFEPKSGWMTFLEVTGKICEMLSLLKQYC

Mus musculus [8] = assay: Toxicity in human Bcl2 expressing B6 transgenic BALB/c mouse assessed as mortality at 30 umol/kg, ip administered as single dose after 24 hrs; assay type: organism-based; conditions: in vivo; outline: as §2
[9] = target: Apoptosis regulator Bcl-2 (Homo sapiens, UniProt P10415); assay: Displacement of FITC-Bim BH3 peptide from Bcl-2 after 10 mins by fluorescence polarization assay
[10] = Metabolic stability of the compound in rat plasma after 40 mins; assay type: ADME, cell-free; conditions: read-out: Stability
Mus musculus [11] = assay: Reduction of spleen weight in ip dosed human Bcl2 expressing B6 transgenic BALB/c mouse administered as single dose after 24 hrs; assay type: functional, organism-based
Bcl-2-like protein 1 [12] = target: T1, Bcl-2-like protein 1; assay: Binding affinity Bcl-xL at 200 uM by one-dimensional 1H nuclear magnetic resonance spectroscopy
PPC-1 [13] = assay: Antitumor activity against human PPC1 cells xenografted in nude mouse assessed as tumor regression at 50 mg/kg, ip administered weekly 3 times; assay type: functional, organism-based; set-up: dose 50 mg/kg
Outline: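 Female 6-week-old nude mice given 5×10^6 cells in 0.2 ml PBS subcutaneously in the flank; tumours size-matched at 200 mm³, 6 mice/group. Intraperitoneal injections in ethanol:Cremophor EL:saline 10:10:80 (500 μL), three times week 1, twice week 2, once week 3; controls received saline. Caliper volume (length×width²/2) two to three times weekly; T/C% = mean treated/mean control volume.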

Mus musculus [14] = assay: Reduction of spleen weight in human Bcl2 expressing B6 transgenic BALB/c mouse at 60 umol/kg, ip administered as single dose after 24 hrs; assay type: functional; set-up: scale not given: the % may be the effect or the level left
RS4-11 = assay: Induction of apoptosis in human RS4:11 cells expressing high level of Bcl-2 and Bcl-xL after 24 hrs by annexin V-FITC and propidium iodide staining; assay type: functional, cell-based
Homo sapiens = organism: Homo sapiens; assay: Induction of apoptosis in human CLL after 24 hrs by annexin V-FITC and propidium iodide staining; assay type: functional
Outline: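 Freshly isolated primary leukaemic cells from CLL patients cultured in RPMI 1640 with 10% FBS and penicillin/streptomycin with various compound concentrations for 1 day. Annexin V-FITC/propidium iodide staining read by flow cytometry; annexin-V-negative, PI-negative cells counted as viable; LD50 derived from dose-response.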

PPC-1 [15] = assay: Antitumor activity against human PPC1 cells xenografted in nude mouse assessed as tumor regression at 50 mg/kg, ip administered 5 times measured on after 2 weeks relative to control; assay type: functional; conditions: route intraperitoneal
Outline: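 Female 6-week-old nude mice injected s.c. in the flank with 5×10^6 PPC-1 cells in 0.2 ml PBS; size-matched at 200 mm³, 6 per group. Compound given i.p. in ethanol:Cremophor EL:saline 10:10:80 (500 μL), three times in week 1, twice in week 2, once in week 3; controls got saline. Caliper volume (length × width²/2) 2–3 times weekly; T/C% = mean treated volume / mean control volume.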

BP3 = assay: Induction of apoptosis in human BP3 cells expressing high level of Bfl-1 and Mcl-1 after 24 hrs by annexin V-FITC and propidium iodide staining; assay type: functional, cell-based
Mus musculus [16] = assay: Toxicity in human PPC1 cells xenografted nude mouse assessed as weight loss at 50 mg/kg, ip administered weekly 3 times; assay type: organism-based, PPC-1; set-up: dose 50 mg/kg, route intraperitoneal; conditions: in vivo
Outline: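 Nude mice carrying subcutaneous flank xenografts (5×10^6 cells), size-matched at 200 mm³, 6 per group. Dosed intraperitoneally in ethanol:Cremophor EL:saline 10:10:80, three times in week 1, twice in week 2, once in week 3; saline controls. Body weight followed over treatment and reported as average percentage loss.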

[17] = Cytotoxicity against human RS4:11 cells expressing high level of Bcl-2 and Bcl-xL after 24 hrs by annexin V-FITC and propidium iodide staining; conditions: RS4-11, 24 h
[18] = Cytotoxicity against human H1299 cells expressing high level of Mcl-1 after 72 hrs by ATP-LITE assay; assay type: functional, cell-based; conditions: NCI-H1299, 72 h
Outline: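 Cells seeded in […] or RPMI1640 with 5 mM L-glutamine, 5% FBS, penicillin/streptomycin; H460 and H1299 at 2000, PC3 at 3000 cells/well. Compounds in 0.1% DMSO final added 24 h after seeding into fresh 5% serum medium; viability by ATP-LITE luminescence after 72 h, normalised to DMSO-treated cells.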

Mus musculus [19] = assay: Toxicity in human Bcl2 expressing B6 transgenic BALB/c mouse up to 120 umol/kg, ip administered as single dose after 24 hrs; assay type: organism-based; conditions: in vivo
Outline: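 B6 Bcl-2 transgenic Balb/c mice, age- and sex-matched, given one intraperitoneal dose (60 or 120 μmol/kg, also 30 μmol/kg) in ethanol:Cremophor EL:saline 10:10:80, 500 μL; survival and signs of toxicity observed over 24 h before sacrifice.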

Mus musculus [20] = assay: Toxicity in human Bcl2 expressing B6 transgenic BALB/c mouse assessed as weight loss up to 120 umol/kg, ip administered as single dose after 24 hrs; assay type: organism-based; conditions: in vivo
Mus musculus [21] = assay: Toxicity in human PPC1 cells xenografted nude mouse assessed as mortality at 50 mg/kg, ip administered weekly 3 times; assay type: organism-based, PPC-1; set-up: dose 50 mg/kg, route intraperitoneal; conditions: in vivo; outline: as §1
Mus musculus [22] = assay: Reduction of spleen weight in human Bcl2 expressing B6 transgenic BALB/c mouse at 60 umol/kg, ip administered as single dose after 24 hrs relative to control; assay type: functional; set-up: scale not given: the % may be the effect or the level left

Sequence of Apoptosis regulator Bcl-2 (P10415 whole entry): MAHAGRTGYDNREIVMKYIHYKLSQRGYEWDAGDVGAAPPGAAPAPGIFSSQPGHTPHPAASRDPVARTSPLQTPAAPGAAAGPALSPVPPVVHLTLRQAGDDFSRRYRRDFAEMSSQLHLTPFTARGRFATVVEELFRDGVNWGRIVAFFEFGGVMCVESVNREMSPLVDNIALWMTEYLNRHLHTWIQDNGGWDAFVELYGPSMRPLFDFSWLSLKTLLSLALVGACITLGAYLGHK
T1 sequence (Q07817 whole entry): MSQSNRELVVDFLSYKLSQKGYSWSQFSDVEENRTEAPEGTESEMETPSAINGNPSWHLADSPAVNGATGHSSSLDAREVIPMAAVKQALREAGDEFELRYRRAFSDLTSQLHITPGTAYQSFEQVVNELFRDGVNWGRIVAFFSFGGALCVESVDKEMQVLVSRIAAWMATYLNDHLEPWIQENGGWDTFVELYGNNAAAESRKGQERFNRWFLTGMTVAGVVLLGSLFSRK
Sequence of Induced myeloid leukemia cell differentiation protein Mcl-1 (Q07820 whole entry): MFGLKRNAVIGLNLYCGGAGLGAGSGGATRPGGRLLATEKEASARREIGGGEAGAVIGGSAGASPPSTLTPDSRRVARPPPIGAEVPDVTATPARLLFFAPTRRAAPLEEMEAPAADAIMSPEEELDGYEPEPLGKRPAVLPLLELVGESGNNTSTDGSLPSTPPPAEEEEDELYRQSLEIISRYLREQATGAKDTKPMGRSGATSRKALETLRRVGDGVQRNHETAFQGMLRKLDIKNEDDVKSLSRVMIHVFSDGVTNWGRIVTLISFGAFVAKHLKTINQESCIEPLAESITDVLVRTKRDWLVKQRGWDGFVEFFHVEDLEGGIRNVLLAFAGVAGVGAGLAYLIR

Structure (SMILES) | Kd (Bcl-2-like protein 1 [1]) [µM] | IC50 (Bcl-2-like protein 1 [2]) [µM] | Ki (Bcl-2-like protein 1 [2]) [µM] | Activity (Mus musculus [3]) | Activity (Mus musculus [4]) [%] | remaining at 40 min [5] [%] | IC50 [6] [µM] | Ki [6] [µM] | Activity (Mus musculus [7]) | IC50 (Bcl-2-related protein A1) [µM] | Ki (Bcl-2-related protein A1) [µM] | Activity (Mus musculus [8]) | IC50 [9] [µM] | Ki [9] [µM] | remaining at 40 min [10] [%] | Activity (Mus musculus [11]) | Activity (Bcl-2-like protein 1 [12]) | Activity (PPC-1 [13]) | Activity (Mus musculus [14]) [%] | Activity (RS4-11) | other results
CC1=C(C2=C(C)C(=O)c3c(cc(O)c(O)c3Cc3ccccc3)C2=O)C(=O)c2cc(O)c(O)c(Cc3ccccc3)c2C1=O | 0.45 | 0.34 | 0.23 | Toxic | 86 | 91 | 0.24 | 0.16 | Toxic | 0.65 | 0.43 | Non-toxic | 0.29 | 0.19 | 95 | Dose-dependent effect | Active |  |  |  | 
CC1=C(C2=C(C)C(=O)c3c(cc(O)c(O)c3C(C)C)C2=O)C(=O)c2cc(O)c(O)c(C(C)C)c2C1=O |  |  | 0.42 |  |  |  |  | 0.43 |  |  | 1.47 |  |  | 0.25 | 77 | Dose-dependent effect | Active | Active | 20 | Dose-dependent effect | LD50 (Homo sapiens): > 30 µM; Activity (PPC-1 [15]): 65%; Activity (BP3): Dose-dependent effect; Activity (Mus musculus [16]): 9.3%
Cc1cc2c(C(C)C)c(O)c(O)c(C=O)c2c(O)c1-c1c(C)cc2c(C(C)C)c(O)c(O)c(C=O)c2c1O [GOSSYPOL] |  |  |  | Toxic |  |  |  |  |  |  |  |  |  |  |  |  |  |  |  |  | 
CC1=C(C2=C(C)C(=O)c3c(cc(O)c(O)c3C(=O)NCC(C)c3ccccc3)C2=O)C(=O)c2cc(O)c(O)c(C(=O)NCC(C)c3ccccc3)c2C1=O (stereo not drawn) |  | 0.32 | 0.21 |  |  | 71 | 0.47 | 0.31 | Toxic | 0.71 | 0.47 | Non-toxic | 0.23 | 0.15 | 91 | Dose-dependent effect | Active |  |  |  | EC50 [17]: > 30 µM; EC50 [18]: > 30 µM
CC1=C(C2=C(C)C(=O)c3c(cc(O)c(O)c3CCc3ccc(C)cc3)C2=O)C(=O)c2cc(O)c(O)c(CCc3ccc(C)cc3)c2C1=O | 2.5 | 3.1 | 2.07 |  |  |  | 2.05 | 1.37 |  |  |  |  | 3.12 | 2.08 | 86 | Dose-dependent effect | Active | Active | 30 | Dose-dependent effect | Activity (Mus musculus [19]): Non-toxic; Activity (Homo sapiens): Dose-dependent effect; LD50 (Homo sapiens): 10 µM; Activity (Mus musculus [20]): 5%; Activity (PPC-1 [15]): 33%; Activity (Mus musculus [21]): Non-toxic; Activity (BP3): Dose-dependent effect; Activity (Mus musculus [16]): 5% and 6.8%; Activity (Mus musculus [22]): 60%
CC1=C(C2=C(C)C(=O)c3c(cc(O)c(O)c3Cc3ccc(Cl)cc3)C2=O)C(=O)c2cc(O)c(O)c(Cc3ccc(Cl)cc3)c2C1=O |  | 0.15 | 0.11 |  | 76 |  | 0.4 | 0.27 | Toxic | 0.7 | 0.47 | Non-toxic | 0.34 | 0.23 |  | Dose-dependent effect | Active |  |  |  | 
